Test results: ChEMBL document CHEMBL4376851 (J Med Chem, 2020)

Experiments:
[1] = target: T1, Aldo-keto reductase family 1 member B1 (Rattus norvegicus, UniProt P07943); assay: Inhibition of rat lens ALR2 using D,L-glyceraldehyde as substrate incubated for 1 min and measured up to 4 mins using 1% DMSO-dissolved compound by spectrophotometric analysis
Procedure, shortened: (§1)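 ALR2 purified from lenses of male Wistar rats (8–9 weeks, 200–230 g); in vitro reduction of D,L-glyceraldehyde (5.0 mM) monitored. Solvent was water or 1% DMSO. Same enzyme batch throughout. IC50 is the mean of two measurements or mean ± SD of at least three.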

[2] = target: T1, Aldo-keto reductase family 1 member B1; assay: Inhibition of rat lens ALR2 using D,L-glyceraldehyde as substrate incubated for 1 min and measured up to 4 mins using H2O-dissolved compound by spectrophotometric analysis; procedure, shortened: as §1
[3] = Inhibition of rat kidney ALR1 using sodium D-glucuronate as substrate incubated for 1 min and measured up to 4 mins using H2O-dissolved compound by spectrophotometric analysis
Procedure, shortened: (§2)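 ALR1 purified from kidneys of male Wistar rats (8–9 weeks, 200–230 g); reduction of D-glucuronate monitored. Inhibitor dissolved in water. I (%) is inhibition at 100 μM inhibitor. Same enzyme batch throughout. Values are means of two measurements or mean ± SD of at least three.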

Rattus norvegicus [4] = species on record: Rattus norvegicus; assay: Selectivity index, ratio of IC50 for rat kidney ALR1 using sodium D-glucuronate as substrate incubated for 1 min and measured up to 4 mins using H2O-dissolved compound to IC50 for rat lens ALR2 using D,L-glyceraldehyde as substrate incubated for 1 min and measured up to 4 mins using H2O-dissolved compound
Procedure, shortened: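 Selectivity factor computed as IC50(ALR1, rat kidney, D-glucuronate) divided by IC50(ALR2, rat lens, D,L-glyceraldehyde), both measured with compounds in water.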

[5] = Antioxidant activity assessed as DPPH radical scavenging activity by measuring reduction in absorbance at 200 uM after 30 mins (reference value: 0.013 +/- 0.012); assay type: functional
Procedure, shortened: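 Stable DPPH radical, 50 μM in ethanol, incubated without (blank) or with test compound at 200 μM; absorbance decline at 518 nm read after the initial 30-min interval. Mean ± SD of at least three measurements.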

Rattus norvegicus [6] = species on record: Rattus norvegicus; assay: Inhibition of rat kidney ALR1 at 100 uM using sodium D-glucuronate as substrate incubated for 1 min and measured up to 4 mins using H2O-dissolved compound by spectrophotometric analysis relative to control; procedure, shortened: as §2
[7] = target: Aldo-keto reductase family 1 member B1 (Homo sapiens, UniProt P15121); assay: Inhibition of human AKR1B1 expressed in Escherichia coli using D,L-glyceraldehyde as substrate incubated for 1 min and measured up to 4 mins using by spectrophotometric analysis
[8] = target: Aldo-keto reductase family 1 member B1 (Rattus norvegicus) (UniProt P07943); assay: Inhibition of ALR2 in rat lens assessed as reduction in sorbitol accumulation preincubated for 30 mins followed by D-glucose addition and measured after 3 hrs by resazurin based fluorescence analysis
Procedure, shortened: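 Isolated eye lenses from female Wistar rats (9–10 weeks, 210–250 g) incubated with 50 mM glucose, alongside glucose-free and glucose-only controls. Inhibitor at 1, 10, 50 and 100 μM; lens sorbitol measured. Mean ± SEM of at least five independent incubations.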

[9] = target: Aldo-keto reductase family 1 member B10 (Homo sapiens, UniProt O60218); assay: Inhibition of human AKR1B10 using D,L-glyceraldehyde as substrate incubated for 1 min and measured up to 4 mins using by spectrophotometric analysis
Procedure, shortened: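 Human recombinant AKR1B10 at 10 μg/mL protein with 5 mM DL-glyceraldehyde substrate and 0.12 mM NADPH cofactor. Run without DMSO. IC50 is mean ± SD of at least three measurements.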

[10] = target: T1, Aldo-keto reductase family 1 member B1; assay: Inhibition of rat lens ALR2 using methylglyoxal as substrate incubated for 1 min and measured up to 4 mins by spectrophotometric analysis
Procedure, shortened: (§3)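 Rat lens ALR2 with methylglyoxal (0.5 mM), 4-hydroxynonenal (0.5 mM) or GS-HNE (1.0 mM). IC50 is mean ± SD of at least three measurements.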

[11] = target: T1, Aldo-keto reductase family 1 member B1; assay: Inhibition of rat lens ALR2 using 4-hydroxynonenal as substrate incubated for 1 min and measured up to 4 mins by spectrophotometric analysis; procedure, shortened: as §3
[12] = target: T1, Aldo-keto reductase family 1 member B1; assay: Inhibition of rat lens ALR2 using 4-hydroxynonenal glutathione as substrate incubated for 1 min and measured up to 4 mins by spectrophotometric analysis; procedure, shortened: as §3
[13] = target: T2, Sorbitol dehydrogenase (Ovis aries) (UniProt P07846); assay: Inhibition of sheep liver sorbitol dehydrogenase at 100 uM using sorbitol as substrate measured for 4 mins in presence of NAD+ by spectrophotometric analysis relative to control
T2 sequence (whole entry): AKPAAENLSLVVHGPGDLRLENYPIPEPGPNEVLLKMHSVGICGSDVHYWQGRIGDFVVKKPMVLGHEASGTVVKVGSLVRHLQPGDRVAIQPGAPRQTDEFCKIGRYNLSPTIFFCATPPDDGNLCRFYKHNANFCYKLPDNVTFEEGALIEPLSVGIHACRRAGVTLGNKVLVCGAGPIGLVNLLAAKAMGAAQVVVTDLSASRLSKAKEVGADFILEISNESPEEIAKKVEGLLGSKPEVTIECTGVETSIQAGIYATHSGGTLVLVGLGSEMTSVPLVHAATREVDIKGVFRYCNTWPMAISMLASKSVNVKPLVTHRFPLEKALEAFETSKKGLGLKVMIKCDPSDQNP

Homo sapiens = species on record: Homo sapiens; assay: Selectivity index, ratio of IC50 for human AKR1B10 to IC50 for human AKR1B1 expressed in Escherichia coli
Procedure, shortened: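 Ratio of IC50s against recombinant human AKR1B10 and AKR1B1, each measured without DMSO as inhibition of DL-glyceraldehyde reduction. AKR1B10 used 5 mM substrate, 0.12 mM nicotinamide adenine dinucleotide phosphate cofactor and 10 μg/mL protein. AKR1B1 used the rat-lens ALR2 assay conditions at 5 μg/mL protein. IC50s are mean ± SD of at least three measurements.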

Aldo-keto reductase family 1 member B10, sequence (O60218 whole entry): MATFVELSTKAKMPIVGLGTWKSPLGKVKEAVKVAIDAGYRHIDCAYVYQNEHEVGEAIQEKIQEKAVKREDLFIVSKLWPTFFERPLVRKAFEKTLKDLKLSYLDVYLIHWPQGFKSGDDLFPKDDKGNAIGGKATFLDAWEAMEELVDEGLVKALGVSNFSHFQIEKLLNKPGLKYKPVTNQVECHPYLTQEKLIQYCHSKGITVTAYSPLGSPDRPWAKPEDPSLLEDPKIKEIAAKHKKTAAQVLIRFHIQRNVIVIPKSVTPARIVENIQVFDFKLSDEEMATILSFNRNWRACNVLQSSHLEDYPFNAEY

Compound | IC50 [1] | IC50 [2] | IC50 [3] | Ratio IC50 (Rattus norvegicus [4]) | inhibition (Rattus norvegicus [6]) | IC50 [7] | inhibition [8] | IC50 [9] | IC50 [10] | IC50 [11] | IC50 [12] | inhibition [13] | Ratio IC50 (Homo sapiens) | Reduction in absorbance at 518 nm (DPPH) [5]
O=C(O)Cn1nc2c3ccccc3n(CC(=O)O)c2nc1=O | 233 nM | 120 nM | 20200 nM | 168 | – | – | – | – | – | – | – | – | – | –
COc1ccc2[nH]cc(CCNC(C)=O)c2c1 | – | – | – | – | – | – | – | – | – | – | – | – | – | 0.022
O=C(O)Cn1c2ccccc2c2n[nH]c(=O)nc21 | 51 nM | 42 nM | > 100000 nM | > 2380 | 24% | 66 nM | Dose-dependent effect | 56200 nM | 40 nM | 216 nM | 292 nM | 0.9% | > 850 | 0.057

Continued, in another order:

IC50 [1] | IC50 [2] | IC50 [3] | Ratio IC50 (Rattus norvegicus [4]) | inhibition (Rattus norvegicus [6]) | IC50 [7] | inhibition [8] | IC50 [9] | IC50 [10] | IC50 [11] | IC50 [12] | inhibition [13] | Ratio IC50 (Homo sapiens) | Compound | Reduction in absorbance at 518 nm (DPPH) [5]
– | – | 35000 nM | – | – | – | – | – | – | – | – | – | – | O=C(O)Cn1c2ccccc2c2nnc(S)nc21 | 0.219
787 nM | 434 nM | > 100000 nM | > 230 | 37.8% | – | – | – | – | – | – | – | – | O=C(O)Cn1c2ccccc2c2nn(Cc3ccccc3)c(=O)nc21 | –
118 nM | 85 nM | > 100000 nM | > 1180 | 13.4% | – | – | – | – | – | – | – | – | COCn1nc2c3ccccc3n(CC(=O)O)c2nc1=O | 0.042
